Compound activity as filed in PubChem BioAssay.
Rows were chosen to be rich in hits. Some 1.5% of all compounds tested hit in one or more screens of this group.
Fh CTSL1 inh: counter-screen for PFM18AAP inhibitors: inhibitors of F. hepatica cathepsin L1; recombinant F. hepatica cathepsin L1, Z-Leu-Arg-MCA fluorescence; inhibition, % at 5.96 µM; 300,000 tested, 0.49% active; AID 1906;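 active = inhibition above the mean of all tested compounds plus 3 SD, set per screening campaign, cut at about 17% in these data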;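 note: 0% = plate median of test compound wells and 100% = 1 µM Z-Phe-Ala-diazomethylketone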
UCH37 DUB inh: human UCH37 deubiquitinating enzyme inhibition | purified proteasome/UCH37, Ub-AMC cleavage fluorescence | Q9Y5K5 | inhibition, % (no concentration beside the values) | 330,000 tested, 0.33% active;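 active = mean inhibition over replicate wells above about 20%, limit read from the data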;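 note: 0% = compound-free wells with enzyme and 100% = wells lacking proteasome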
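System: Proteasome-associated human UCH37 deubiquitinase; Input: 0.15 nM proteasome in added enzyme buffer; Also added: Ub-AMC substrate from 1 µM stock; Incubation: 30 min compound-proteasome preincubation then 25 min substrate reaction, room temperature; Detection: fluorescence, ex 355 nm, em 460 nm; Read-out: % inhibition of Ub-AMC cleavage fluorescence; Benchmarks: no-proteasome and no-compound wells.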
DAGLB inhibitor: diacylglycerol lipase beta (human) inhibition; Q8NCG7; HEK293T DAGLB membrane lysate, EnzChek fluorogenic substrate; inhibition, % at 5.17 µM; 340,000 tested, 0.059% active; AID 504411; in the data active = inhibition above about 34%;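 note: 0% = enzyme with vehicle and 100% = wells lacking enzyme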
MT1-MMP act inh: MT1-MMP (human) activation inhibition; P50281; HT1080 RFP-PRO-GFP cells, GFP/RFP ratio fluorescence, overnight; percent of plate control window, DMSO zero; GFP/RFP ratio change, % at 20 µM; 360,000 tested, 0.061% active;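 active = GFP/RFP ratio change of at least 30% with cell ATP level not reduced by more than half and red fluorescence within 50% of control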
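Test system: HT1080 RFP-PRO-GFP cells; Benchmarks: DMSO and RFP-L50D-GFP cell wells; Timing: cells overnight before dosing, compound overnight, 37 °C, 5% CO2; Compound: one 20 µM compound dose with 1% DMSO; Read-out: GFP/RFP fluorescence ratio.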
NRP1-CendR mod: modulators of CendR peptide binding to human neuropilin-1. FAM-RPARPAR peptide binding to NRP-1, fluorescence polarization. O14786. AID 602438. inhibition, % at 25 µM. 360,000 tested, 0.85% active;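 active = inhibition or corrected inhibition above about 18%, plus a signal ratio from 0.5 to 1.5, limit read from the data, passing the limit was not always enough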
An asterisk follows results filed as active.

CC1Cc2ccccc2N1C(=O)c1cnc2n(c1=O)CCS2 (stereo not drawn) was read as Fh CTSL1 inh 66*, UCH37 DUB inh 0, DAGLB inhibitor -3, MT1-MMP act inh 4 and NRP1-CendR mod 3.
CCC(=NNc1ccc([N+](=O)[O-])cc1[N+](=O)[O-])c1ccccc1 was read as MT1-MMP act inh 19 and NRP1-CendR mod 5.
Cc1ccc(Sc2oc(C=Nn3cnnc3)cc2Br)cc1 was read as UCH37 DUB inh -6.
NC(=S)NN=C/C=C/c1ccccc1 was read as UCH37 DUB inh 13.
For CC(C)C[C@@H](C)C(=O)N(Cc1ccccc1)c1ccccc1 the results were UCH37 DUB inh 5, DAGLB inhibitor -6, MT1-MMP act inh -2 and NRP1-CendR mod 32*.
CCOc1ccc(S(=O)(=O)Nc2ccc(C(=O)N/N=C/c3c(C)nn(-c4ccccc4)c3N3CCCC3)cc2)cc1 was read as Fh CTSL1 inh 2, DAGLB inhibitor 0, MT1-MMP act inh -7 and NRP1-CendR mod 21*.
For CSCCC(NC(=O)c1ccccc1)C(=O)NN=C(C)c1ccccc1 (stereo not drawn) the results were UCH37 DUB inh 2.
`CN(C)c1nc(C#N)nc(N(C)C)n1` gave Fh CTSL1 inh 26*, UCH37 DUB inh 6, DAGLB inhibitor -1, MT1-MMP act inh 9 and NRP1-CendR mod -2.
Screening O=C(CN(c1cccc([N+](=O)[O-])c1)S(=O)(=O)c1ccccc1)NCc1ccccc1 returned Fh CTSL1 inh 0, UCH37 DUB inh 0, DAGLB inhibitor -2, MT1-MMP act inh 7 and NRP1-CendR mod -4.
Screening O=c1c2cn[nH]c2nc(SCc2cc(=O)n3cc(Br)ccc3n2)n1-c1ccc(Br)cc1 returned Fh CTSL1 inh 3, UCH37 DUB inh -3, DAGLB inhibitor -3, MT1-MMP act inh -9 and NRP1-CendR mod 32*.
`COC(=O)CCC(=O)OC1(C)C(=O)C=C2C=C(C3CC3)N(CCCCO)C=C2C1=O` (stereo not drawn) gave Fh CTSL1 inh 5, UCH37 DUB inh 5, DAGLB inhibitor 1, MT1-MMP act inh 2 and NRP1-CendR mod 21*.
For CC(=O)Nc1cccc(C(=O)NN=Cc2ccc(F)cc2)c1 the results were UCH37 DUB inh 6.
`COC(=O)CCC(=O)OC1(C)C(=O)C=C2C=C3CCCN3C=C2C1=O` (stereo not drawn) gave Fh CTSL1 inh 2, UCH37 DUB inh 7, DAGLB inhibitor 1, MT1-MMP act inh 1 and NRP1-CendR mod 41*.
For Cn1cc(-c2cc(C(=O)O)on2)cn1 the results were Fh CTSL1 inh -10, UCH37 DUB inh 1, DAGLB inhibitor 1, MT1-MMP act inh 3 and NRP1-CendR mod 25*.
For C(/C=C/c1ccco1)=NN1CCN(c2ccccc2)CC1 the results were UCH37 DUB inh 7.
CCC(Oc1ccc2c(c1)C(=O)CC(C)(C)O2)C(=O)NCCN1CCCCCC1 (stereo not drawn) was read as Fh CTSL1 inh 37*, UCH37 DUB inh inactive, DAGLB inhibitor 0, MT1-MMP act inh 1 and NRP1-CendR mod 2.
Cc1cc(C)nc(N(C#N)CC(=O)N(c2ccccc2)C(C)C)n1 was read as Fh CTSL1 inh 0, UCH37 DUB inh 3, DAGLB inhibitor -2, MT1-MMP act inh 4 and NRP1-CendR mod 13.
Screening CC(O)C(NC=C1C(=O)OC(C)(C)OC1=O)C(=O)O (stereo not drawn) returned Fh CTSL1 inh 1, UCH37 DUB inh 2, DAGLB inhibitor -3, MT1-MMP act inh 1 and NRP1-CendR mod 29*.
`Cc1cccc(C)c1NC(=O)c1cc(S(=O)(=O)N2CCOCC2)cn1C` gave Fh CTSL1 inh 0, UCH37 DUB inh 6, DAGLB inhibitor 1, MT1-MMP act inh 0 and NRP1-CendR mod -5.
For Brc1cc2c(cc1C=NNc1nc3ccccc3s1)OCO2 the results were UCH37 DUB inh -1.
`O=C1C(N2CCOCC2)=Cc2cccc3cccc1c23` gave DAGLB inhibitor -2, MT1-MMP act inh -3 and NRP1-CendR mod 118.
Screening CCOC(=O)CNC(=O)c1ccc(Br)s1 returned Fh CTSL1 inh 1, UCH37 DUB inh 0, DAGLB inhibitor -1, MT1-MMP act inh 3 and NRP1-CendR mod -12.
Screening O=C(NN=Cc1ccc(O)c([N+](=O)[O-])c1)c1ccncc1 returned UCH37 DUB inh 20*.
